Assays:
[1] = biological target: 3-(3-hydroxydecanoyloxy)decanoate synthase (Pseudomonas aeruginosa (strain ATCC 15692 / PAO1 / 1C / PRS 101 / LMG12228)) (UniProt Q51559); assay: Modulation of Pseudomonas aeruginosa lacZ-fused rhlA expressed in Escherichia coli DH5alpha co-expressing Ptac-rhlR assessed as C4-AHL-induced effect at 0.34 mM after 4 hrs by beta-galactosidase assay relative to control
Procedure, shortened: (§1)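 rhl reporter: E. coli DH5α carrying pECP61.5 (Ptac-rhlR, PrhlA-lacZ) was grown overnight in LB with ampicillin (100 μg/ml) only, then diluted to OD600 0.150. It was induced with 1 mM IPTG, and 2 μM C4-HSL plus compound or DMSO were added at OD600 1.0. Cultures were shaken 4 h at 37 °C. β-Galactosidase activity was read in Miller units as % of the solvent sample. Triplicates per biological replicate, at least two repeats; paired two-tailed t-test.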

[2] = biological target: 3-(3-hydroxydecanoyloxy)decanoate synthase (Pseudomonas aeruginosa (strain ATCC 15692 / PAO1 / 1C / PRS 101 / LMG12228)) (UniProt Q51559); assay: Modulation of Pseudomonas aeruginosa lacZ-fused rhlA expressed in Escherichia coli DH5alpha co-expressing Ptac-rhlR assessed as C4-AHL-induced effect at 0.52 mM after 4 hrs by beta-galactosidase assay relative to control; procedure, shortened: as §1
[3] = biological target: T1, Acyl-homoserine-lactone synthase (Pseudomonas aeruginosa (strain ATCC 15692 / PAO1 / 1C / PRS 101 / LMG12228)) (UniProt P33883); assay: Modulation of Pseudomonas aeruginosa lacZ-fused lasI expressed in Escherichia coli DH5alpha co-expressing pBAD-lasR assessed as 3-oxo-C12-AHL-induced effect at 0.34 mM after 3 hrs by beta-galactosidase assay relative to control
T1 sequence (whole entry): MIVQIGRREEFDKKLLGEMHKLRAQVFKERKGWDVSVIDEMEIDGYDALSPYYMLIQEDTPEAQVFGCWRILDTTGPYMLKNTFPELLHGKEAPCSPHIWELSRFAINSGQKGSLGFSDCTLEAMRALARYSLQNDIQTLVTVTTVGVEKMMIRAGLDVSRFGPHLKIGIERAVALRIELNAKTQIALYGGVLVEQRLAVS
Procedure, shortened: (§2)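 E. coli DH5α carrying pSC11 (PlasI-lacZ translational fusion) and pJN105L (PBAD-lasR) was grown overnight in LB with ampicillin (100 μg/ml) and gentamicin (15 μg/ml), then diluted to OD600 0.150. Arabinose (0.2% w/v), 3-oxo-C12-AHL (2 μM) and test compound or DMSO were added. Cultures were shaken 3 h at 37 °C. β-Galactosidase activity was read in Miller units and expressed as % of the solvent sample. Triplicates per biological replicate, repeated at least twice; paired two-tailed t-test.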

[4] = biological target: T1, Acyl-homoserine-lactone synthase (Pseudomonas aeruginosa (strain ATCC 15692 / PAO1 / 1C / PRS 101 / LMG12228)); assay: Modulation of Pseudomonas aeruginosa lacZ-fused lasI expressed in Escherichia coli DH5alpha co-expressing pBAD-lasR assessed as 3-oxo-C12-AHL-induced effect at 0.17 mM after 3 hrs by beta-galactosidase assay relative to control; procedure, shortened: as §2
[5] = biological target: T1, Acyl-homoserine-lactone synthase (Pseudomonas aeruginosa (strain ATCC 15692 / PAO1 / 1C / PRS 101 / LMG12228)); assay: Modulation of Pseudomonas aeruginosa lacZ-fused lasI expressed in Escherichia coli DH5alpha co-expressing pBAD-lasR assessed as 3-oxo-C12-AHL-induced effect at 0.69 mM after 3 hrs by beta-galactosidase assay relative to control; procedure, shortened: as §2
[6] = biological target: T1, Acyl-homoserine-lactone synthase (Pseudomonas aeruginosa (strain ATCC 15692 / PAO1 / 1C / PRS 101 / LMG12228)); assay: Modulation of Pseudomonas aeruginosa lacZ-fused lasI expressed in Escherichia coli DH5alpha co-expressing pBAD-lasR assessed as 3-oxo-C12-AHL-induced effect at 0.52 mM after 3 hrs by beta-galactosidase assay relative to control; procedure, shortened: as §2
[7] = biological target: 3-(3-hydroxydecanoyloxy)decanoate synthase (Pseudomonas aeruginosa (strain ATCC 15692 / PAO1 / 1C / PRS 101 / LMG12228)) (UniProt Q51559); assay: Modulation of Pseudomonas aeruginosa lacZ-fused rhlA expressed in Escherichia coli DH5alpha co-expressing Ptac-rhlR assessed as C4-AHL-induced effect at 0.69 mM after 4 hrs by beta-galactosidase assay relative to control
Procedure, shortened: (§3)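 E. coli DH5α carrying pECP61.5 (Ptac-rhlR, PrhlA-lacZ), grown overnight in LB with ampicillin 100 μg/ml and diluted to OD600 0.150. At OD600 1.0, 1 mM IPTG, 2 μM C4-HSL and compound or DMSO were added. Cultures were shaken 4 h at 37 °C, then β-galactosidase was read in Miller units. Activity is % of solvent sample, from triplicates per biological replicate, with at least two repeats.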

[8] = biological target: 3-(3-hydroxydecanoyloxy)decanoate synthase (Pseudomonas aeruginosa (strain ATCC 15692 / PAO1 / 1C / PRS 101 / LMG12228)) (UniProt Q51559); assay: Modulation of Pseudomonas aeruginosa lacZ-fused rhlA expressed in Escherichia coli DH5alpha co-expressing Ptac-rhlR assessed as C4-AHL-induced effect at 0.17 mM after 4 hrs by beta-galactosidase assay relative to control; procedure, shortened: as §1
[9] = biological target: 3-(3-hydroxydecanoyloxy)decanoate synthase (Pseudomonas aeruginosa (strain ATCC 15692 / PAO1 / 1C / PRS 101 / LMG12228)) (UniProt Q51559); assay: Modulation of Pseudomonas aeruginosa lacZ-fused rhlA expressed in Escherichia coli DH5alpha co-expressing Ptac-rhlR assessed as C4-AHL-induced effect at 1.16 mM after 4 hrs by beta-galactosidase assay relative to control; procedure, shortened: as §3
[10] = biological target: T1, Acyl-homoserine-lactone synthase (Pseudomonas aeruginosa (strain ATCC 15692 / PAO1 / 1C / PRS 101 / LMG12228)); assay: Modulation of Pseudomonas aeruginosa lacZ-fused lasI expressed in Escherichia coli DH5alpha co-expressing pBAD-lasR assessed as 3-oxo-C12-AHL-induced effect at 1.16 mM after 3 hrs by beta-galactosidase assay relative to control; procedure, shortened: as §2
[11] = biological target: T1, Acyl-homoserine-lactone synthase (Pseudomonas aeruginosa (strain ATCC 15692 / PAO1 / 1C / PRS 101 / LMG12228)); assay: Modulation of Pseudomonas aeruginosa lacZ-fused lasI expressed in Escherichia coli DH5alpha co-expressing pBAD-lasR assessed as 3-oxo-C12-AHL-induced effect at 0.29 mM after 3 hrs by beta-galactosidase assay relative to control; procedure, shortened: as §2
[12] = biological target: 3-(3-hydroxydecanoyloxy)decanoate synthase (Pseudomonas aeruginosa (strain ATCC 15692 / PAO1 / 1C / PRS 101 / LMG12228)) (UniProt Q51559); assay: Modulation of Pseudomonas aeruginosa lacZ-fused rhlA expressed in Escherichia coli DH5alpha co-expressing Ptac-rhlR assessed as C4-AHL-induced effect at 0.29 mM after 4 hrs by beta-galactosidase assay relative to control; procedure, shortened: as §1
[13] = biological target: 3-(3-hydroxydecanoyloxy)decanoate synthase (Pseudomonas aeruginosa (strain ATCC 15692 / PAO1 / 1C / PRS 101 / LMG12228)) (UniProt Q51559); assay: Modulation of Pseudomonas aeruginosa lacZ-fused rhlA expressed in Escherichia coli DH5alpha co-expressing Ptac-rhlR assessed as C4-AHL-induced effect at 0.58 mM after 4 hrs by beta-galactosidase assay relative to control; procedure, shortened: as §3
[14] = biological target: 3-(3-hydroxydecanoyloxy)decanoate synthase (Pseudomonas aeruginosa (strain ATCC 15692 / PAO1 / 1C / PRS 101 / LMG12228)) (UniProt Q51559); assay: Modulation of Pseudomonas aeruginosa lacZ-fused rhlA expressed in Escherichia coli DH5alpha co-expressing Ptac-rhlR assessed as C4-AHL-induced effect at 0.87 mM after 4 hrs by beta-galactosidase assay relative to control; procedure, shortened: as §3
[15] = biological target: T1, Acyl-homoserine-lactone synthase (Pseudomonas aeruginosa (strain ATCC 15692 / PAO1 / 1C / PRS 101 / LMG12228)); assay: Modulation of Pseudomonas aeruginosa lacZ-fused lasI expressed in Escherichia coli DH5alpha co-expressing pBAD-lasR assessed as 3-oxo-C12-AHL-induced effect at 0.58 mM after 3 hrs by beta-galactosidase assay relative to control; procedure, shortened: as §2
[16] = biological target: T1, Acyl-homoserine-lactone synthase (Pseudomonas aeruginosa (strain ATCC 15692 / PAO1 / 1C / PRS 101 / LMG12228)); assay: Modulation of Pseudomonas aeruginosa lacZ-fused lasI expressed in Escherichia coli DH5alpha co-expressing pBAD-lasR assessed as 3-oxo-C12-AHL-induced effect at 0.87 mM after 3 hrs by beta-galactosidase assay relative to control; procedure, shortened: as §2

Compound	Activity [1]	Activity [2]	Activity [3]	Activity [4]	Activity [5]	Activity [6]	Activity [7]	Activity [8]	Activity [9]	Activity [10]	Activity [11]	Activity [12]	Activity [13]	Activity [14]	Activity [15]	Activity [16]
CCCCCCCCCSC[C@H]1NC(O)[C@H](O)[C@@H]1O (mixture of isomers)	127%	116%	78%	78%	53%	71%	121%	98%	–	–	–	–	–	–	–	–
CCCSC[C@@H]1CCC(=O)N1	–	–	–	–	–	–	–	–	108%	43%	90%	104%	118%	104%	72%	51%

Reference: ChEMBL document CHEMBL1817556, “Substituted lactam and cyclic azahemiacetals modulate Pseudomonas aeruginosa quorum sensing” (Bioorg Med Chem, 2011)
